According to PMC4832308 (Cancer, 2015):

System: patients with advanced solid tumors or multiple myeloma
Assay: phase 1 dose escalation: safety, tolerability, DLT, MTD
Type: in vivo, human
In short: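 Modified accelerated titration from 7.5 mg, oral daily in 28-day cycles. Single-patient cohorts used 100% increments until the first drug-related grade ≥2 toxicity, then 6-patient cohorts used ~50% steps. A dose with ≥2 DLTs was nontolerated. MTD was the last lower dose with 0–1 of 6 DLTs in cycle 1. Adverse events were graded by NCI CTCAE version 4.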

CO[C@H]1CC[C@H](N2C(=O)CNc3ncc(-c4ccc(C(C)(C)O)nc4)nc32)CC1 [CC‐223]
Arthralgia (treatment‐related AE) (7.5 mg, Any Grade): 0 n (%) | Asthenia (treatment‐related AE) (7.5 mg, Any Grade): 0 n (%) | Decreased appetite (treatment‐related AE) (7.5 mg, Any Grade): 0 n (%) | Diarrhea (treatment‐related AE) (7.5 mg, Any Grade): 0 n (%) | Dry mouth (treatment‐related AE) (7.5 mg, Any Grade): 0 n (%) | Dysgeusia (treatment‐related AE) (7.5 mg, Any Grade): 1 (100) n (%) | Dyspnea (treatment‐related AE) (7.5 mg, Any Grade): 0 n (%) | Fatigue (treatment‐related AE) (7.5 mg, Any Grade): 1 (100) n (%) | Hyperglycemia (treatment‐related AE) (7.5 mg, Any Grade): 0 n (%) | Increased glycosylated hemoglobin (treatment‐related AE) (7.5 mg, Any Grade): 0 n (%) | Mucositis (treatment‐related AE) (7.5 mg, Any Grade): 0 n (%) | Nausea (treatment‐related AE) (7.5 mg, Any Grade): 1 (100) n (%) | Pruritus (treatment‐related AE) (7.5 mg, Any Grade): 0 n (%) | Rash (treatment‐related AE) (7.5 mg, Any Grade): 0 n (%) | Rash pruritic (treatment‐related AE) (7.5 mg, Any Grade): 0 n (%) | Thrombocytopenia (treatment‐related AE) (7.5 mg, Any Grade): 0 n (%) | Vomiting (treatment‐related AE) (7.5 mg, Any Grade): 0 n (%) | Arthralgia (treatment‐related AE) (7.5 mg, Grade ≥3): 0 n (%) | Asthenia (treatment‐related AE) (7.5 mg, Grade ≥3): 0 n (%) | Decreased appetite (treatment‐related AE) (7.5 mg, Grade ≥3): 0 n (%) | Diarrhea (treatment‐related AE) (7.5 mg, Grade ≥3): 0 n (%) | Dry mouth (treatment‐related AE) (7.5 mg, Grade ≥3): 0 n (%) | Dysgeusia (treatment‐related AE) (7.5 mg, Grade ≥3): 0 n (%) | Dyspnea (treatment‐related AE) (7.5 mg, Grade ≥3): 0 n (%) | Fatigue (treatment‐related AE) (7.5 mg, Grade ≥3): 0 n (%) | Hyperglycemia (treatment‐related AE) (7.5 mg, Grade ≥3): 0 n (%) | Increased glycosylated hemoglobin (treatment‐related AE) (7.5 mg, Grade ≥3): 0 n (%) | Mucositis (treatment‐related AE) (7.5 mg, Grade ≥3): 0 n (%) | Nausea (treatment‐related AE) (7.5 mg, Grade ≥3): 0 n (%) | Pruritus (treatment‐related AE) (7.5 mg, Grade ≥3): 0 n (%) | Rash (treatment‐related AE) (7.5 mg, Grade ≥3): 0 n (%) | Rash pruritic (treatment‐related AE) (7.5 mg, Grade ≥3): 0 n (%) | Thrombocytopenia (treatment‐related AE) (7.5 mg, Grade ≥3): 0 n (%) | Vomiting (treatment‐related AE) (7.5 mg, Grade ≥3): 0 n (%) | Dose interruptions (15 mg): 2 | Dose reductions (15 mg): 0 | Arthralgia (treatment‐related AE) (15 mg, Any Grade): 0 n (%) | Asthenia (treatment‐related AE) (15 mg, Any Grade): 1 (50) n (%) | Decreased appetite (treatment‐related AE) (15 mg, Any Grade): 0 n (%) | Diarrhea (treatment‐related AE) (15 mg, Any Grade): 1 (50) n (%) | Dry mouth (treatment‐related AE) (15 mg, Any Grade): 0 n (%) | Dysgeusia (treatment‐related AE) (15 mg, Any Grade): 1 (50) n (%) | Dyspnea (treatment‐related AE) (15 mg, Any Grade): 0 n (%) | Fatigue (treatment‐related AE) (15 mg, Any Grade): 1 (50) n (%) | Hyperglycemia (treatment‐related AE) (15 mg, Any Grade): 0 n (%) | Increased glycosylated hemoglobin (treatment‐related AE) (15 mg, Any Grade): 0 n (%) | Mucositis (treatment‐related AE) (15 mg, Any Grade): 1 (50) n (%) | Nausea (treatment‐related AE) (15 mg, Any Grade): 0 n (%) | Pruritus (treatment‐related AE) (15 mg, Any Grade): 1 (50) n (%) | Rash (treatment‐related AE) (15 mg, Any Grade): 1 (50) n (%) | Rash pruritic (treatment‐related AE) (15 mg, Any Grade): 0 n (%) | Thrombocytopenia (treatment‐related AE) (15 mg, Any Grade): 0 n (%) | Vomiting (treatment‐related AE) (15 mg, Any Grade): 0 n (%) | Arthralgia (treatment‐related AE) (15 mg, Grade ≥3): 0 n (%) | Asthenia (treatment‐related AE) (15 mg, Grade ≥3): 0 n (%) | Decreased appetite (treatment‐related AE) (15 mg, Grade ≥3): 0 n (%) | Diarrhea (treatment‐related AE) (15 mg, Grade ≥3): 0 n (%) | Dry mouth (treatment‐related AE) (15 mg, Grade ≥3): 0 n (%) | Dysgeusia (treatment‐related AE) (15 mg, Grade ≥3): 0 n (%) | Dyspnea (treatment‐related AE) (15 mg, Grade ≥3): 0 n (%) | Fatigue (treatment‐related AE) (15 mg, Grade ≥3): 0 n (%) | Hyperglycemia (treatment‐related AE) (15 mg, Grade ≥3): 0 n (%) | Increased glycosylated hemoglobin (treatment‐related AE) (15 mg, Grade ≥3): 0 n (%) | Mucositis (treatment‐related AE) (15 mg, Grade ≥3): 0 n (%) | Nausea (treatment‐related AE) (15 mg, Grade ≥3): 0 n (%) | Pruritus (treatment‐related AE) (15 mg, Grade ≥3): 0 n (%) | Rash (treatment‐related AE) (15 mg, Grade ≥3): 0 n (%) | Rash pruritic (treatment‐related AE) (15 mg, Grade ≥3): 0 n (%) | Thrombocytopenia (treatment‐related AE) (15 mg, Grade ≥3): 0 n (%) | Vomiting (treatment‐related AE) (15 mg, Grade ≥3): 0 n (%) | Dose interruptions (30 mg): 8 | Dose reductions (30 mg): 0 | Arthralgia (treatment‐related AE) (30 mg, Any Grade): 0 n (%) | Asthenia (treatment‐related AE) (30 mg, Any Grade): 2 (22) n (%) | Decreased appetite (treatment‐related AE) (30 mg, Any Grade): 4 (44) n (%) | Diarrhea (treatment‐related AE) (30 mg, Any Grade): 3 (33) n (%) | Dry mouth (treatment‐related AE) (30 mg, Any Grade): 1 (11) n (%) | Dysgeusia (treatment‐related AE) (30 mg, Any Grade): 0 n (%) | Dyspnea (treatment‐related AE) (30 mg, Any Grade): 1 (11) n (%) | Fatigue (treatment‐related AE) (30 mg, Any Grade): 4 (44) n (%) | Hyperglycemia (treatment‐related AE) (30 mg, Any Grade): 4 (44) n (%) | Increased glycosylated hemoglobin (treatment‐related AE) (30 mg, Any Grade): 0 n (%) | Mucositis (treatment‐related AE) (30 mg, Any Grade): 2 (22) n (%) | Nausea (treatment‐related AE) (30 mg, Any Grade): 4 (44) n (%) | Pruritus (treatment‐related AE) (30 mg, Any Grade): 1 (11) n (%) | Rash (treatment‐related AE) (30 mg, Any Grade): 1 (11) n (%) | Rash pruritic (treatment‐related AE) (30 mg, Any Grade): 1 (11) n (%) | Thrombocytopenia (treatment‐related AE) (30 mg, Any Grade): 1 (11) n (%) | Vomiting (treatment‐related AE) (30 mg, Any Grade): 2 (22) n (%) | Arthralgia (treatment‐related AE) (30 mg, Grade ≥3): 0 n (%) | Asthenia (treatment‐related AE) (30 mg, Grade ≥3): 0 n (%) | Decreased appetite (treatment‐related AE) (30 mg, Grade ≥3): 0 n (%) | Diarrhea (treatment‐related AE) (30 mg, Grade ≥3): 0 n (%) | Dry mouth (treatment‐related AE) (30 mg, Grade ≥3): 0 n (%) | Dysgeusia (treatment‐related AE) (30 mg, Grade ≥3): 0 n (%) | Dyspnea (treatment‐related AE) (30 mg, Grade ≥3): 0 n (%) | Fatigue (treatment‐related AE) (30 mg, Grade ≥3): 0 n (%) | Hyperglycemia (treatment‐related AE) (30 mg, Grade ≥3): 2 (22) n (%) | Increased glycosylated hemoglobin (treatment‐related AE) (30 mg, Grade ≥3): 0 n (%) | Mucositis (treatment‐related AE) (30 mg, Grade ≥3): 0 n (%) | Nausea (treatment‐related AE) (30 mg, Grade ≥3): 0 n (%) | Pruritus (treatment‐related AE) (30 mg, Grade ≥3): 0 n (%) | Rash (treatment‐related AE) (30 mg, Grade ≥3): 0 n (%) | Rash pruritic (treatment‐related AE) (30 mg, Grade ≥3): 0 n (%) | Thrombocytopenia (treatment‐related AE) (30 mg, Grade ≥3): 0 n (%) | Vomiting (treatment‐related AE) (30 mg, Grade ≥3): 0 n (%) | Dose interruptions (45 mg): 5 | Dose reductions (45 mg): 1 | Arthralgia (treatment‐related AE) (45 mg, Any Grade): 2 (22) n (%) | Asthenia (treatment‐related AE) (45 mg, Any Grade): 1 (11) n (%) | Decreased appetite (treatment‐related AE) (45 mg, Any Grade): 3 (33) n (%) | Diarrhea (treatment‐related AE) (45 mg, Any Grade): 4 (44) n (%) | Dry mouth (treatment‐related AE) (45 mg, Any Grade): 2 (22) n (%) | Dysgeusia (treatment‐related AE) (45 mg, Any Grade): 2 (22) n (%)
